{"data": "Experimental data from different studies", "read-out": "cell growth or viability", "note": "Protocols differ between the studies behind these lines."}
{"Compound": "c1ccc(-c2ccc(CNCC3(N4CCCC4)COC3)o2)cc1", "cell line": "U-87 MG", "tested at": "30 µM", "time": "48 h", "endpoint": "viability", "value": "0.534%"}
{"Compound": "COc1ccc(NC(=O)c2c(Nc3ccccc3)sc(C#N)c2NC(=O)CNc2ccc(C)cc2)cc1", "cell line": "HCT-116", "technique": "SRB", "tested at": "10 nM", "time": "48 h", "endpoint": "viability", "value": "92.4%"}
{"Compound": "Cc1cccc2cc(CNCC3(N4CCCC4)COC3)cnc12", "cell line": "U-87 MG", "tested at": "30 µM", "time": "48 h", "endpoint": "viability", "value": "97.7%"}
{"Compound": "COc1ccc(NC(=O)c2c(Nc3ccccc3)sc(C(=O)NN=Cc3cc(OC)c(OC)c(OC)c3)c2NC(C)=O)cc1", "cell line": "HCT-116", "technique": "SRB", "tested at": "1 µM", "time": "48 h", "endpoint": "viability", "value": "78.4%"}
{"Compound": "CCOC(=O)c1c(C)ncn1CC(c1cn(C)c2ccc([N+](=O)[O-])cc12)c1cn(C)c2ccc([N+](=O)[O-])cc12", "cell line": "DH82", "technique": "MTS", "tested at": "20 µM", "time": "24 h", "endpoint": "inhibition", "value": "20.5%"}
{"Compound": "COc1ccc(C=NNC(=O)c2sc(Nc3ccccc3)c(C(=O)Nc3ccc(OC)cc3)c2NC(C)=O)cc1", "cell line": "HCT-116", "technique": "SRB", "tested at": "1 µM", "time": "48 h", "endpoint": "viability", "value": "59.4%"}
{"Compound": "CCn1cc(C#Cc2cc(C(=O)NCc3ccsc3)ccc2C)c2c(N)ncnc21", "cell line": "32D", "endpoint": "GI50", "value": "23.3 nM"}
{"Compound": "COc1ccc(NC(=O)c2c(Nc3ccccc3)sc(C(=O)NN=Cc3ccccc3)c2NC(C)=O)cc1", "cell line": "HCT-116", "technique": "SRB", "tested at": "1 nM", "time": "48 h", "endpoint": "viability", "value": "101%"}
{"Compound": "COCCn1cc(C#Cc2cc(C(=O)NCc3ccsc3)ccc2C)c2c(N)ncnc21", "cell line": "32D", "endpoint": "GI50", "value": "> 3000 nM"}
{"Compound": "CC(C)Cc1nn(C)c(=O)c2c(SCCCO)n(Cc3cnc(Cl)c4ccccc34)cc12", "cell line": "Raji", "technique": "MTT", "time": "96 h", "endpoint": "EC50", "value": "60 nM"}
{"Compound": "COc1cccc(Oc2ccccc2NC(=O)CNC(=O)c2cccc3ccccc23)c1", "cell line": "EKVX", "technique": "SRB", "time": "48 h", "endpoint": "GI50", "value": "1290 nM"}
{"Compound": "CC(C)Cc1nn(C)c(=O)c2c(SCCCO)n(Cc3ccc(NCCCCCN)nc3)cc12", "cell line": "Raji", "technique": "MTT", "time": "96 h", "endpoint": "EC50", "value": "520 nM"}
{"Compound": "COC(=O)c1c(C)ncn1CC(c1c[nH]c2ccc(C)cc12)c1c[nH]c2ccc(C)cc12", "cell line": "DH82", "technique": "MTS", "tested at": "20 µM", "time": "24 h", "endpoint": "inhibition", "value": "11.3%"}
{"Compound": "COc1ccc(NC(=O)c2c(Nc3ccccc3)sc(C(=O)NN=Cc3ccc(C)cc3)c2NC(C)=O)cc1", "cell line": "HCT-116", "technique": "SRB", "tested at": "10 nM", "time": "48 h", "endpoint": "viability", "value": "90.2%"}
{"Compound": "COc1ccc(-c2ccc(-c3ccc(C(=N)N)nc3)s2)cc1", "cell line": "EKVX", "technique": "SRB", "endpoint": "GI50", "value": "1700 nM"}
{"Compound": "COc1ccc2occ(/C=C/c3ccc(O)cc3)c(=O)c2c1", "cell line": "HSC-2", "technique": "MTT", "time": "6.7 h", "endpoint": "CC50", "value": "9.5 µM"}
{"Compound": "COc1ccc(NC(=O)c2c(Nc3ccccc3)sc(C#N)c2NC(=O)CNc2ccccc2)cc1", "cell line": "HCT-116", "technique": "SRB", "tested at": "10 µM", "time": "48 h", "endpoint": "viability", "value": "87.2%"}
{"Compound": "COc1cc(-c2ccc(-c3ccc(C(=N)N)nc3)s2)cc(OC)c1OC", "cell line": "EKVX", "technique": "SRB", "endpoint": "GI50", "value": "5190 nM"}
{"Compound": "COc1ccc(/C=C/c2coc3ccc(OC)cc3c2=O)cc1", "cell line": "HSC-2", "technique": "MTT", "time": "6.7 h", "endpoint": "CC50", "value": "21 µM"}
{"Compound": "CC(C)Cc1nn(C)c(=O)c2c(SCCCO)n(Cc3cnc(NCCCCCN)c4ccccc34)cc12", "cell line": "Raji", "technique": "MTT", "time": "96 h", "endpoint": "EC50", "value": "24 nM"}
{"Compound": "COc1ccc(NC(=O)c2c(Nc3ccccc3)sc(C#N)c2NC(=O)CNc2ccccc2[N+](=O)[O-])cc1", "cell line": "HCT-116", "technique": "SRB", "tested at": "10 µM", "time": "48 h", "endpoint": "viability", "value": "72.7%"}
{"Compound": "Cn1nnc2c(C(N)=O)ncn2c1=O", "cell line": "KATO3", "endpoint": "EC50", "value": "592000 nM"}
{"Compound": "COc1ccc(NC(=O)c2c(Nc3ccccc3)sc(C#N)c2NC(=O)CNc2ccccc2Cl)cc1", "cell line": "HCT-116", "technique": "SRB", "tested at": "10 nM", "time": "48 h", "endpoint": "viability", "value": "87.7%"}
{"Compound": "C=CC(=O)N1CCC[C@@H](n2nc(-c3ccc(Oc4ccccc4)cc3)c3c(N)ncnc32)C1", "cell line": "DOHH-2", "technique": "ATP luminescence", "time": "72 h", "endpoint": "GI50", "value": "17000 nM"}
{"Compound": "Cc1ccc(C(=O)NCc2ccsc2)cc1C#Cc1cn(CCN(C)C)c2ncnc(N)c12", "cell line": "32D", "endpoint": "GI50", "value": "> 1000 nM"}
{"Compound": "COc1ccc2occ(/C=C/c3cc(OC)c(OC)c(OC)c3)c(=O)c2c1", "cell line": "HSC-2", "technique": "MTT", "time": "7 h", "endpoint": "CC50", "value": "20 µM"}
{"Compound": "CCCCCCCCCCCCCCCCOP(=O)([O-])OCC[N+](C)(C)C", "cell line": "DH82", "technique": "MTS", "tested at": "20 µM", "time": "24 h", "endpoint": "inhibition", "value": "43.9%"}
{"Compound": "Cc1ccc(C(=O)NCc2ccsc2)cc1C#Cc1cn(C2CCCC2)c2ncnc(N)c12", "cell line": "32D", "endpoint": "GI50", "value": "> 1000 nM"}
